The source of these data is publication PMC8920403 (Drug Delivery, 2022).

Series [1] concerns PDGF-AB. Put plainly: ELISA of PDGF-AB in cornea of alkali burn CNV mice. It counts as in vivo, BALB/c mice. Particulars: dexamethasone eye drops, days 3 and 7, P < 0.05. An outline of the steps: (§1)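 Alkali-burn CNV mice (0.1 M NaOH, 20 s) were given saline, test-compound lipid carrier or dexamethasone drops, 5 μL twice daily. On days 3 and 7, five mice per group were killed. Corneas were weighed, frozen at −80 °C, thawed at 4 °C for 0.5 h and minced. Tissue was extracted in 100 μL RIPA on ice for 1.5 h and spun at 12,000 rpm, 4 °C, 5 min. ELISA absorbance was read at 450 nm and normalised to BCA total protein. Mean ± SD; one-way ANOVA, with t test for pairs.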
For orientation: In an ELISA, binding on a coated surface is turned into a signal by an enzyme label.

In series [2] the test system is VEGF-A. Put plainly: ELISA of VEGF-A in cornea of alkali burn CNV mice. Format: in vivo, BALB/c mice. The settings on record: dexamethasone eye drops, days 3 and 7, P < 0.05. In outline: as §1
In series [3] the test system is corneal neovascularization (CNV). The series can be described thus: Alkali burn injury induced CNV in mice. It counts as in vivo, BALB/c mice. The settings on record: SRB-NLC 0.0125-0.05%, fluorescein staining. An outline of the steps:
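Male BALB/c mice (20–25 g) were anaesthetised with 1% sodium pentobarbital i.p. (80 mg/kg) plus 0.4% oxybuprocaine drops. 2 μL of 0.1 M NaOH on filter paper was applied to the right central cornea for 20 s, then rinsed with 20 mL saline. Groups of 16 received saline, test-compound lipid carrier (0.05, 0.025 or 0.0125%) or dexamethasone drops, 5 μL twice daily for 7 days. On day 7, corneas from three mice per group were fixed in 4% paraformaldehyde for 48 h, paraffin-processed, and 5 µm sagittal sections were H&E stained.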

Series [4] can be described thus: Ocular pharmacokinetics in rabbit eyes. The settings on record: after single topical administration; limit of quantitation 0.01 μg/mL. It counts as in vivo, New Zealand White rabbits. An outline of the steps:
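Forty-two male New Zealand White rabbits (2.0–2.5 kg) were split into lipid-carrier and suspension groups. Each received a single 50 μL instillation into the lower conjunctival sac of both eyes, with lids held closed for 15 s. At preset times, rabbits were killed with i.v. 4% phenobarbital sodium via the marginal ear vein. After a saline rinse of the ocular surface, aqueous humour was drawn at the limbus with a 26-G needle.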

Series [5] relates to neovascular corneal area. The settings on record: topical solution 0.05 mg/mL SRB and 0.07 mg/mL DMSO; ref Yildirim et al., 2020; cited from earlier work.
Series [6] concerns endothelial cells. The settings on record: at a dose of 7.5 µg/mL (0.1–100 µg/mL studied); ref Thiele et al., 2013; cited from earlier work.
The test system of series [7] is experimental CNV. Particulars: oral administration, dose-dependent; ref Seo et al., 2012; cited from earlier work.

Regarding Dexamethasone sodium phosphate, the “PDGF-AB level in corneal tissue vs saline group” value in series [1] was “significantly lower”. For the same compound, the “VEGF-A level in corneal tissue vs saline group” value in series [2] is given as “significantly lower”.

Take `CNC(=O)c1cc(Oc2ccc(NC(=O)Nc3ccc(Cl)c(C(F)(F)F)c3)cc2)ccn1` [SRB, Sorafenib]: the “Recovery of corneal epithelial defects after alkali burn injury” value in series [3] is given as “could effectively promote the recovery of corneal epithelial defects”. Also, in series [4], the “SRB levels in the aqueous humor (AH)” value was below 0.01 µg/mL. In addition, the “Percentage of the neovascular corneal area vs DMSO alone” value in series [5] is “significantly lower”. The “Toxic effects on endothelial cells” value in series [6] was “no toxic effects”. For the same compound, the “Development of experimental CNV” value in series [7] is “significantly reduced the development of experimental CNV”.
